Broadly, the solubility is the concentration that dissolves in the medium under given conditions. A higher solubility goes with much dissolved substance. As usually defined, the pIC50 is the IC50 on a negative log10 scale, so that one unit is a factor of ten.

25 compounds from ChEMBL document CHEMBL4118216, “Adamantyl thioureas as soluble epoxide hydrolase inhibitors” (Bioorg Med Chem Lett, 2018) can be followed below.

pIC50: −log10 of the molar value. Converted amounts (≈) assume the structure as drawn.

A short description of series [1]: Aqueous solubility of the compound in 0.1 M sodium phosphate buffer at pH 7.4. It is filed as physicochemical. Summed up:
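Solubility determined in 0.1 M sodium phosphate buffer, pH 7.4, with 1% DMSO present.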

The target in series [2] is T1, Bifunctional epoxide hydrolase 2 (Homo sapiens, UniProt P34913).
T1 sequence (P34913 whole entry): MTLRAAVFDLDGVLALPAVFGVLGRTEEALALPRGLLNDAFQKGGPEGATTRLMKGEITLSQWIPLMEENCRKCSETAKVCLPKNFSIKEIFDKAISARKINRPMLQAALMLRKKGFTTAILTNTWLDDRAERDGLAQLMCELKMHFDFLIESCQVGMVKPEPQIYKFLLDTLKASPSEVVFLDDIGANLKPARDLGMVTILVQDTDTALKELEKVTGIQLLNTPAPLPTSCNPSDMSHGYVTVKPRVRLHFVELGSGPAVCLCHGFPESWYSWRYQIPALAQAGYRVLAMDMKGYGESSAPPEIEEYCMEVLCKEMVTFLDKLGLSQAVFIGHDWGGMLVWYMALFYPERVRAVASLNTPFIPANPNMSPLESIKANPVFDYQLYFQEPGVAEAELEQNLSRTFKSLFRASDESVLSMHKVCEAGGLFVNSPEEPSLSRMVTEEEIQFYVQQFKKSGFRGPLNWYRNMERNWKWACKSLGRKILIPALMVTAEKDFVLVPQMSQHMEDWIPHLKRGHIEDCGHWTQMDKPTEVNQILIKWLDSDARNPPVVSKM
Put plainly: Inhibition of recombinant human sEH expressed in baculovirus expression system using CMNPC as substrate preincubated for 5 mins followed by substrate addition measured for 10 mins by fluorescent based assay. Summed up:
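Kinetic fluorescent assay giving IC50 values; each value is the mean of three separate experiments.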

With `S=C(NC1C2CC3CC(C2)CC1C3)NC12CC3CC(CC(C3)C1)C2` (stereo not drawn), the solubility in series [1] was in the range of 60 to 70 µM (≈ 20.7 to 24.1 µg/mL). Moreover, the pIC50 in series [2] is 7.83.
Compound `CC12CC3CC(C)(C1)CC(NC(=S)Nc1ccccc1)(C3)C2` showed a solubility in series [1] of 40 to 60 µM (≈ 12.6 to 18.9 µg/mL). Besides, the negative logarithm of the IC50 (pIC50) in series [2] was 5.91.
`CC(NC(=O)NCCCCCCCCNC(=O)NC(C)C12CC3CC(CC(C3)C1)C2)C12CC3CC(CC(C3)C1)C2` (stereo not drawn): in series [1], the solubility lay in the range of 10 to 25 µM (≈ 5.55 to 13.9 µg/mL).
Turning to `CC(NC(=S)NCCc1ccccc1)C12CC3CC(CC(C3)C1)C2` (stereo not drawn), in series [1], the solubility is 20 to 30 µM (≈ 6.85 to 10.3 µg/mL). Moreover, the negative-log IC50 (pIC50) in series [2] was 6.46.
In the same order, the values of `S=C(NCCNC(=S)NC12CC3CC(CC(C3)C1)C2)NC12CC3CC(CC(C3)C1)C2` are 100 to 110 µM (≈ 44.7 to 49.1 µg/mL) and 6.01.
In the same order, the values of `CC12CC3CC(C)(C1)CC(NC(=S)Nc1cccc(F)c1)(C3)C2` are 50 to 60 µM (≈ 16.6 to 19.9 µg/mL) and 7.24.
Consider `S=C(NC1C2CC3CC(C2)CC1C3)NC1C2CC3CC(C2)CC1C3` (stereo not drawn), for which, in series [1], the solubility fell in the range of 50 to 60 µM (≈ 17.2 to 20.7 µg/mL). Besides, in series [2], the pIC50 is 6.88.
For `CC12CC3CC(C)(C1)CC(NC(=S)Nc1ccc(F)cc1)(C3)C2`, the solubility in series [1] lay in the range of 175 to 200 µM (≈ 58.2 to 66.5 µg/mL). Further, the negative-log IC50 (pIC50) in series [2] is 6.26.
As to `CC(NC(=O)NCCCCNC(=O)NC(C)C12CC3CC(CC(C3)C1)C2)C12CC3CC(CC(C3)C1)C2` (stereo not drawn), the solubility in series [1] lay within 10 to 25 µM (≈ 4.99 to 12.5 µg/mL).
With `CC(NC(=S)NC12CC3CC(CC(C3)C1)C2)C12CC3CC(CC(C3)C1)C2` (stereo not drawn), the pIC50 in series [2] is 7.22.
As for `CC12CC3CC(C)(C1)CC(NC(=S)Nc1ccc(C45CC6CC(CC(C6)C4)C5)cc1)(C3)C2`, in series [1], the solubility is 70 to 80 µM (≈ 31.4 to 35.9 µg/mL). The negative-log IC50 (pIC50) in series [2] was 5.61.
Compound `S=C(NCCCCCCCCNC(=S)NC1C2CC3CC(C2)CC1C3)NC1C2CC3CC(C2)CC1C3` (stereo not drawn) showed a solubility in series [1] of 25 to 35 µM (≈ 13.3 to 18.6 µg/mL).
Consider `O=C(NCCCCNC(=O)NCC12CC3CC(CC(C3)C1)C2)NCC12CC3CC(CC(C3)C1)C2`, for which the solubility in series [1] lay within 50 to 75 µM (≈ 23.5 to 35.3 µg/mL).
In series [1], `CC12CC3CC(C)(C1)CC(NC(=S)NC1C4CC5CC(C4)CC1C5)(C3)C2` (stereo not drawn) gave a solubility of 80 to 90 µM (≈ 29.8 to 33.5 µg/mL). Also, the pIC50 in series [2] is 6.82.
For `CC12CC3CC(C)(C1)CC(NC(=S)NC14CC5CC(CC(C5)C1)C4)(C3)C2`, in series [1], the solubility lay within 30 to 40 µM (≈ 11.2 to 14.9 µg/mL). Moreover, the pIC50 in series [2] is 7.79.
In series [1], `Fc1cccc(NC(=S)NCCC23CC4CC(CC(C4)C2)C3)c1` came in with a solubility of 80 to 90 µM (≈ 26.6 to 29.9 µg/mL). Moreover, the pIC50 in series [2] is 6.80.
The compound `CC12CC3CC(C)(C1)CC(NC(=S)NCc1ccccc1)(C3)C2` displayed a solubility in series [1] of 10 to 15 µM (≈ 3.29 to 4.93 µg/mL). In addition, in series [2], the negative-log IC50 (pIC50) was 7.24.
The compound `O=C(NC12CC3CC(CC(C3)C1)C2)NC12CC3CC(CC(C3)C1)C2` showed a solubility in series [1] of 5 to 10 µM (≈ 1.64 to 3.29 µg/mL).
As to `S=C(NC12CC3CC(CC(C3)C1)C2)NC12CC3CC(CC(C3)C1)C2`, the solubility in series [1] was 30 to 40 µM (≈ 10.3 to 13.8 µg/mL). Also, the pIC50 in series [2] was 7.95.
In the case of `CC(NC(=S)NC1C2CC3CC(C2)CC1C3)C12CC3CC(CC(C3)C1)C2` (stereo not drawn), the solubility in series [1] is 30 to 40 µM (≈ 11.2 to 14.9 µg/mL). In addition, the negative logarithm of the IC50 (pIC50) in series [2] was 5.11.
`CC(NC(=S)Nc1ccc(F)cc1)C12CC3CC(CC(C3)C1)C2` (stereo not drawn) had a solubility in series [1] of 75 to 100 µM (≈ 24.9 to 33.2 µg/mL). Besides, the negative-log IC50 (pIC50) in series [2] was 5.96.
`S=C(NCC12CC3CC(CC(C3)C1)C2)Nc1ccc(C23CC4CC(CC(C4)C2)C3)cc1` gave a solubility in series [1] of 65 to 75 µM (≈ 28.3 to 32.6 µg/mL). In addition, the negative logarithm of the IC50 (pIC50) in series [2] is 5.23.
`S=C(Nc1ccc(C23CC4CC(CC(C4)C2)C3)cc1)NC1C2CC3CC(C2)CC1C3` (stereo not drawn): the solubility in series [1] was 175 to 200 µM (≈ 73.6 to 84.1 µg/mL). For the same compound, in series [2], the pIC50 is 5.23.
On to `CCC(CC12CC3CC(CC(C3)C1)C2)NC(=S)Nc1ccccc1` (stereo not drawn), for which, in series [2], the pIC50 is 4.30.
As for `CC12CC3CC(C)(C1)CC(NC(=S)NCCc1ccccc1)(C3)C2`, the solubility in series [1] is 8 to 12 µM (≈ 2.74 to 4.11 µg/mL). Moreover, the negative-log IC50 (pIC50) in series [2] was 6.67.
